Measurements as given in ChEMBL document CHEMBL1138202, “Tricyclic pyrazoles. 4. Synthesis and biological evaluation of analogues of the robust and selective CB2 cannabinoid ligand 1-(2',4'-dichlorophenyl)-6-methyl-N-piperidin-1-yl-1,4-dihydroindeno[1,2-c]pyrazole-3-carboxamide” (J Med Chem, 2006).

Assays:
[1] = molecular target: Cannabinoid receptor 2 (Homo sapiens) (UniProt P34972); test: Intrinsic activity at CB2 receptor assessed as induction of ERK1/2 phosphorylation in HL60 cells at 10 nM after 10 mins relative to control; format: functional, cell-based
Cannabinoid receptor 2 (Homo sapiens), sequence (P34972 whole entry): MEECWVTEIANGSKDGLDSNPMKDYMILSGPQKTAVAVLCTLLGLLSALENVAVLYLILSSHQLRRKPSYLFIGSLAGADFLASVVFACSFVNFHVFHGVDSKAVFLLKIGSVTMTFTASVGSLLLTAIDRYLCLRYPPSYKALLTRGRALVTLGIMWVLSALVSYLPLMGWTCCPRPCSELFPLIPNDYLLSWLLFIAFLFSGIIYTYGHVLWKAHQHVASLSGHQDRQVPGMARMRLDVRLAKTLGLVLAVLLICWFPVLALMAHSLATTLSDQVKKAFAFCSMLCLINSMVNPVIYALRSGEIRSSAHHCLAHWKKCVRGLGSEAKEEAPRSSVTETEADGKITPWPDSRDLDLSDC
In short: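 HL-60 cells in RPMI 1640 with 10% heat-inactivated FBS, 37 °C, 5% CO2, used at 80% confluency. Compounds in medium with 1% DMSO added to the cell suspension for 10 min. Lysates western blotted with anti-phospho-MAPK 1/2 and read by chemiluminescence. Phospho-ERK 1/2 given as mean percentage of vehicle from five separate experiments.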

[2] = molecular target: Cannabinoid receptor (Mus musculus) (UniProt P47746+P47936); test: Selectivity for CD1 mouse CB2 receptor over CB1 receptor; format: protein assay
Cannabinoid receptor (Mus musculus), sequence (P47746 whole entry, looked up): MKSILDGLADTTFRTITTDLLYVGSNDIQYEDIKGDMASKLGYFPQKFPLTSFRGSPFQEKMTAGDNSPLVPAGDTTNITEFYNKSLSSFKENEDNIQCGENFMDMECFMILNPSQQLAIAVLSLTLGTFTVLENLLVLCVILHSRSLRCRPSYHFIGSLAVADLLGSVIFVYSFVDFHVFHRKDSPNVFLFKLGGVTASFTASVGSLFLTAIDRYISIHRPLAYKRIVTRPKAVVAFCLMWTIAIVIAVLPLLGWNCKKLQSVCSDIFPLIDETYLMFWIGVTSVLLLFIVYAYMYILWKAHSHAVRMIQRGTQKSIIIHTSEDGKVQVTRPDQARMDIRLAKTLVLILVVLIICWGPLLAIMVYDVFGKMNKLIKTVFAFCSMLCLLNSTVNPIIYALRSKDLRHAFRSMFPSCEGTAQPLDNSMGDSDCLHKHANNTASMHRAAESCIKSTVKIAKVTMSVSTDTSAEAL
Cannabinoid receptor (Mus musculus), sequence (P47936 whole entry, looked up): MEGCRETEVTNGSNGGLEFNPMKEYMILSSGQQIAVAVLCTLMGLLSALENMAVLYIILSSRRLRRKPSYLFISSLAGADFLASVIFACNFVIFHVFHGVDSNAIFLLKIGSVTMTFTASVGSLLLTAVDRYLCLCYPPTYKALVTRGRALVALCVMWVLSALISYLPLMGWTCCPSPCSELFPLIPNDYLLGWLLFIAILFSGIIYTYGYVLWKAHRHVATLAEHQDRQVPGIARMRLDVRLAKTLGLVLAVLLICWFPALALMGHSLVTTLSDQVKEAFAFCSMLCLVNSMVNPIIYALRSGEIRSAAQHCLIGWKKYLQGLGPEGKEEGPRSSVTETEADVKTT

Cannabinoid receptor 2 = Cannabinoid receptor 2 (Mus musculus, UniProt P47936); test: Displacement of [3H]CP-55940 from CD1 mouse spleen CB2 receptor; format: tissue-based
Cannabinoid receptor 2, sequence (P47936 whole entry): as the sequence (P47936 whole entry, looked up) above
In short: (§1)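 Male CD-1 mouse brain (minus cerebellum) for CB1 or spleen for CB2, homogenised in ice-cold TME (50 mM Tris-HCl, 1 mM EDTA, 3.0 mM MgCl2, pH 7.4) and centrifuged to membranes. GF/C filtration, scintillation counting. Triplicate, five independent experiments; sigmoid fit IC50 converted to Ki.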

Cannabinoid receptor 1 = Cannabinoid receptor 1 (Mus musculus, UniProt P47746); test: Displacement of [3H]CP-55940 from CD1 mouse brain CB1 receptor; format: tissue-based; in short: as §1
Cannabinoid receptor 1, sequence (P47746 whole entry): as the sequence (P47746 whole entry, looked up) above

SMILES: Cc1ccc2c(c1)Cc1c(C(=O)NN3CCCCC3)nn(-c3ccc(Cl)cc3Cl)c1-2
- Activity ([1]; HL-60): 83%
- Activity ([1]; HL-60, filed as agonist): Agonist
- Ratio Ki [2]: 9810
- Ki (Cannabinoid receptor 2): 0.037 nM
- Ki (Cannabinoid receptor 1): 363 nM

SMILES: Cc1cc2c(cc1Cl)Cc1c(C(=O)NN3CCCCC3)nn(-c3ccc(Cl)cc3Cl)c1-2
- Ratio Ki [2]: 14

SMILES: Cc1ccc2c(c1)Cc1c(C(=O)Nc3ccc(Cl)cc3Cl)nn(-c3ccc(Cl)cc3Cl)c1-2
- Ki (Cannabinoid receptor 2): > 5000 nM
- Ki (Cannabinoid receptor 1): 2630 nM

SMILES: Cc1ccc2c(c1)Cc1c(C(=O)Nc3ccc(Cl)c(Cl)c3)nn(-c3ccc(Cl)cc3Cl)c1-2
- Ki (Cannabinoid receptor 2): > 10000 nM
- Ki (Cannabinoid receptor 1): > 10000 nM

SMILES: Cc1ccc(NC(=O)c2nn(-c3ccc(Cl)cc3Cl)c3c2Cc2cc(C)ccc2-3)cc1
- Ki (Cannabinoid receptor 2): 74 nM
- Ki (Cannabinoid receptor 1): > 5000 nM

SMILES: Cc1ccc2c(c1)Cc1c(C(=O)NNc3ccc(Cl)cc3)nn(-c3ccc(Cl)cc3Cl)c1-2
- Ki (Cannabinoid receptor 2): > 5000 nM
- Ki (Cannabinoid receptor 1): > 10000 nM

SMILES: Cc1ccc2c(c1)Cc1c(C(=O)NNc3ccc([N+](=O)[O-])cc3)nn(-c3ccc(Cl)cc3Cl)c1-2
- Ratio Ki [2]: 2
- Ki (Cannabinoid receptor 2): 2120 nM
- Ki (Cannabinoid receptor 1): 4500 nM

SMILES: Cc1cc2c(cc1Cl)-c1c(c(C(=O)NC3CCCCC3)nn1-c1ccc(Cl)cc1Cl)C2
- Ratio Ki [2]: 33

SMILES: Cc1ccc2c(c1)Cc1c(C(=O)Nc3ccc(F)cc3)nn(-c3ccc(Cl)cc3Cl)c1-2
- Ki (Cannabinoid receptor 2): 61 nM
- Ki (Cannabinoid receptor 1): > 5000 nM

SMILES: Cc1ccc(Cn2nc(C(=O)N[C@@H]3C(C)(C)[C@@H]4CC[C@@]3(C)C4)cc2-c2ccc(Cl)c(C)c2)cc1
- Ratio Ki [2]: 250

SMILES: CCCCCCC(C)(C)c1ccc(C2CC(O)CC[C@H]2CCCO)c(O)c1 (single isomer, unassigned) [CP-55940]
- Ki (Cannabinoid receptor 2): 1.11 nM
- Ki (Cannabinoid receptor 1): 1.5 nM

SMILES: Cc1cc2c(cc1Cl)-c1c(c(C(=O)NN3CCCCC3)nn1-c1ccc(Cl)cc1Cl)C2
- Ratio Ki [2]: 4.6
- Ki (Cannabinoid receptor 2): 200 nM

SMILES: O=C(NN1CCCCC1)c1nn(-c2ccc(Cl)cc2Cl)c2c1Cc1cc(Cl)ccc1-2
- Activity ([1]; HL-60): 65%
- Activity ([1]; HL-60, filed as agonist): Agonist
- Ratio Ki [2]: 6030

SMILES: Cc1ccc2c(c1)Cc1c(C(=O)NNc3ccccc3)nn(-c3ccc(Cl)cc3Cl)c1-2
- Ratio Ki [2]: 36
- Ki (Cannabinoid receptor 2): 63 nM
- Ki (Cannabinoid receptor 1): 2280 nM

SMILES: Cc1ccc2c(c1)Cc1c(C(=O)Nc3ccc(C(F)(F)F)cc3)nn(-c3ccc(Cl)cc3Cl)c1-2
- Ki (Cannabinoid receptor 2): > 5000 nM
- Ki (Cannabinoid receptor 1): > 10000 nM

SMILES: COc1ccc(NC(=O)c2nn(-c3ccc(Cl)cc3Cl)c3c2Cc2cc(C)ccc2-3)cc1
- Ki (Cannabinoid receptor 2): 114 nM
- Ki (Cannabinoid receptor 1): > 10000 nM

SMILES: Cc1ccc2c(c1)Cc1c(C(=O)Nc3ccc(Cl)cc3)nn(-c3ccc(Cl)cc3Cl)c1-2
- Ki (Cannabinoid receptor 2): 177 nM
- Ki (Cannabinoid receptor 1): > 10000 nM

SMILES: Cc1ccc2c(c1)Cc1c(C(=O)Nc3ccccc3)nn(-c3ccc(Cl)cc3Cl)c1-2
- Activity ([1]; HL-60): 125%
- Activity ([1]; HL-60, filed as agonist): Agonist
- Ratio Ki [2]: 73
- Ki (Cannabinoid receptor 2): 32.8 nM
- Ki (Cannabinoid receptor 1): 2410 nM

SMILES: COc1ccc(NNC(=O)c2nn(-c3ccc(Cl)cc3Cl)c3c2Cc2cc(C)ccc2-3)cc1
- Ki (Cannabinoid receptor 2): 3000 nM
- Ki (Cannabinoid receptor 1): > 5000 nM

SMILES: Cc1ccc2c(c1)Cc1c(C(=O)NC3CCCCC3)nn(-c3ccc(Cl)cc3Cl)c1-2
- Activity ([1]; HL-60): 61.3%
- Activity ([1]; HL-60, filed as agonist): Agonist
- Ratio Ki [2]: 118
- Ki (Cannabinoid receptor 2): 7.6 nM
- Ki (Cannabinoid receptor 1): 900 nM
